Reference: ChEMBL document CHEMBL3044819, “Structure-activity relationship in the interaction of substituted perinaphthenones with Mycosphaerella fijiensis” (J Agric Food Chem, 2009)
Active and inactive are the calls of the source. The rule behind the calls is not given here.

Test system: Pseudocercospora fijiensis
Assay: Antifungal activity against Pseudocercospora fijiensis assessed as inhibition of mycelial growth under 12 hr photoperiod measured after 8 days
Format: functional, organism-based
Method in brief: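 Microtiter well assay; inoculum adjusted to 2 × 10⁵ mycelial fragments/mL. Plates kept in an incubation chamber 1 m from white fluorescent tubes on a 12 h photoperiod. Mycelial growth was measured after 8 days, which is the logarithmic growth phase. IC₅₀ values were calculated from growth inhibition, with statistical analysis per Lazzaro et al. Benomyl and propiconazole were tested as reference fungicides.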

SMILES | growth inhibition (GI)
O=C1C(Br)=Cc2cccc3cccc1c23 | Active
O=C1C=Cc2ccc(O)c3cccc1c23 | inactive
O=C1C([N+](=O)[O-])=Cc2cccc3cccc1c23 | Active
COC1=CC(=O)c2cccc3cccc1c23 | inactive
O=C1C=Cc2c(O)ccc3cccc1c23 | inactive
O=C1C=C(O)c2cccc3cccc1c23 | inactive
O=C1C=Cc2cccc3cccc1c23 | Active
COc1ccc2cccc3c2c1C=C([N+](=O)[O-])C3=O | Active
COC1=Cc2cccc3cccc(c23)C1=O | inactive
O=C1C(Cl)=Cc2cccc3cccc1c23 | Active
COc1ccc2c3c(cccc13)C(=O)C=C2 | inactive
O=C1C(O)=Cc2cccc3cccc1c23 | inactive
COc1ccc2cccc3c2c1C=CC3=O | inactive
